This is an account of results in ChEMBL document CHEMBL4382256, “Design and Synthesis of Marine Phidianidine Derivatives as Potential Immunosuppressive Agents” (J Med Chem, 2018).

Each structure is given as a SMILES string. Activity calls are given as the source filed them. The calls are words filed in the database; no cut-off is given here.

Data set [1] is described as follows: Immunosuppressive activity in BALB/c mouse CD19-positive B cells assessed as inhibition of anti-IgM/CD40 -induced decrease in IgD expression by measuring mean fluorescence intensity at 3 uM by allophycocyanin staining-based flow cytometric analysis (reference value: 5084). Format: functional. For orientation: A flow cytometer gives signals particle by particle.

The species named for data set [2] is Mus musculus. Put plainly: Immunosuppressive activity in BALB/c mouse CD19-positive B cells assessed as increase in anti-IgM/CD40 stimulated IL-10 levels at 1 to 10 uM after 24 hrs by ELISA. Format: functional. The procedure, abridged: (§1)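 Purified splenic CD19+ B cells (negative selection, >98% pure) stimulated with F(ab')2 anti-IgM (10 μg/ml) plus anti-CD40 (1 μg/ml), with or without compound at 10, 3 and 1 μM, 24 h. Supernatant IL-6 and IL-10 measured by mouse ELISA kits.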
A general note: An ELISA detects its analyte on a solid surface through an enzyme-linked reagent.

The species named for data set [3] is Mus musculus. Put plainly: Immunosuppressive activity in BALB/c mouse CD4-positive T cells assessed as inhibition of anti-CD3/CD28 stimulated cell proliferation at 1 to 10 uM after 48 hrs by [3H]-thymidine uptake assay. Type of data set: functional. The procedure, abridged: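 CD4+ T cells isolated from BALB/c spleen by immunomagnetic negative selection (purity >98%). 4×10^5 cells/well on plate-coated anti-CD3 (5 μg/ml) plus anti-CD28 (2 μg/ml), with or without compound at 10, 3 and 1 μM, for 48 h. Proliferation read by 0.5 μCi/well [3H]thymidine pulse.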

Data set [4] is filed under the species Mus musculus. Put plainly: Immunosuppressive activity in BALB/c mouse CD4-positive T cells assessed as decrease in anti-CD3/CD28 stimulated IL-2 production at 1 to 10 uM after 24 hrs by ELISA. Format: functional. Put shortly:
(§2)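 Purified splenic CD4+ T cells (negative selection, >98% pure) stimulated with anti-CD3 (5 μg/ml) plus anti-CD28 (2 μg/ml), with or without compound at 10, 3 and 1 μM, for 24 h. Supernatant IL-2 and IFN-γ measured by mouse ELISA kits.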

Data set [5] concerns Splenocyte. Put plainly: Immunosuppressive activity in BALB/c mouse splenocytes assessed as inhibition of LPS-stimulated B-cell proliferation by measuring [3H]-thymidine uptake preincubated for 48 hrs followed by LPS stimulation and [3H]-thymidine addition for 8 hrs measured after 48 hrs by beta-scintillation counting analysis. Format: functional, cell-based. Put shortly: (§3)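 Female BALB/c splenocytes (5×10^5 cells), triplicate, with or without compound, stimulated with Con A 5 μg/ml (T cells) or LPS (E. coli 055:B5) 10 μg/ml (B cells). Culture 48 h at 37 °C, 5% CO2. Pulsed 8 h with 0.5 μCi/well [3H]thymidine, harvested to glass fiber filters, beta scintillation counted. IC50 from log(inhibitor) vs normalized response non-linear fit.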

The species named for data set [6] is Mus musculus. Put plainly: Immunosuppressive activity in BALB/c mouse CD4-positive T cells assessed as decrease in anti-CD3/CD28 stimulated IFN-gamma production at 1 to 10 uM after 24 hrs by ELISA. Type of data set: functional. The procedure, abridged: as §2
The species entered for data set [7] is Mus musculus. Put plainly: Immunosuppressive activity in BALB/c mouse CD19-positive B cells assessed as inhibition of anti-IgM/CD40 stimulated cell proliferation at 1 to 10 uM after 48 hrs by [3H]-thymidine uptake assay. Format: functional. Put shortly: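 CD19+ B cells purified from BALB/c spleen by negative selection (purity >98%). Stimulated with F(ab')2 anti-mouse IgM (10 μg/ml) plus hamster anti-mouse CD40 (1 μg/ml), with or without compound at 10, 3 and 1 μM, 48 h. Proliferation by 0.5 μCi/well [3H]thymidine pulse.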

Data set [8] is described as follows: Immunosuppressive activity in BALB/c mouse CD19-positive B cells assessed as inhibition of anti-IgM/CD40 -induced decrease in IgD expression by measuring mean fluorescence intensity at 1 uM by allophycocyanin staining-based flow cytometric analysis (reference value: 5084). Type of data set: functional.
In data set [9] the test system is Splenocyte. Put plainly: Immunosuppressive activity in BALB/c mouse splenocytes assessed as inhibition of concanavalin A stimulated T-cell proliferation by measuring [3H]-thymidine uptake preincubated for 48 hrs followed by concanavalin A stimulation and [3H]-thymidine addition for 8 hrs measured after 48 hrs by beta-scintillation counting analysis. Format: functional, cell-based. The procedure, abridged: as §3

Data set [10] is described as follows: Immunosuppressive activity in BALB/c mouse CD4-positive T cells assessed as anti-CD3/CD28 stimulated CD25 expression at 10 uM by phycoerythrin staining-based flow cytometric analysis (reference value: 52.5%). Type of data set: functional. Put shortly:
(§4)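 Purified splenic CD4+ T cells stimulated with anti-CD3 (5 μg/ml) plus anti-CD28 (2 μg/ml) with or without compound at 10, 3 or 1 μM. Cells washed in PBS, stained with fixable viability dye eFluor 780 for 30 min at 4 °C, Fc-blocked with anti-CD16/CD32, stained with PE-CD25. CD25+ percentage read by flow cytometry.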

Data set [11] can be described thus: Immunosuppressive activity in BALB/c mouse CD4-positive T cells assessed as anti-CD3/CD28 stimulated CD25 expression at 1 uM by phycoerythrin staining-based flow cytometric analysis (reference value: 52.5%). Format: functional. Put shortly: as §4
The nature of data set [12]: Immunosuppressive activity in BALB/c mouse CD4-positive T cells assessed as anti-CD3/CD28 stimulated CD25 expression at 3 uM by phycoerythrin staining-based flow cytometric analysis (reference value: 52.5%). Type of data set: functional. Put shortly:
as §4

Data set [13] can be described thus: Immunosuppressive activity in BALB/c mouse CD19-positive B cells assessed as inhibition of anti-IgM/CD40 -induced decrease in IgD expression by measuring mean fluorescence intensity at 10 uM by allophycocyanin staining-based flow cytometric analysis (reference value: 5084). Format: functional.
Data set [14] is described as follows: Cytotoxicity against BALB/c mouse splenocytes after 48 hrs by CCK-8 assay. Format: cell-based, Splenocyte. The procedure, abridged: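 Fresh female BALB/c splenocytes (1×10^6 cells), RBC-depleted with ammonium chloride, cultured in triplicate in RPMI 1640/10% FBS with penicillin/streptomycin at 37 °C, 5% CO2 for 48 h with or without compound (DMSO stock diluted in medium). CCK-8 added, 6-8 h further incubation, absorbance 450 nm (570 nm calibration). CC50 from log(inhibitor) vs normalized response non-linear fit.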

The species named for data set [15] is Mus musculus. Put plainly: Immunosuppressive activity in BALB/c mouse CD19-positive B cells assessed as decrease in anti-IgM/CD40 stimulated IL-6 levels at 1 to 10 uM after 24 hrs by ELISA. Format: functional. The procedure, abridged:
as §1

The term IC50 denotes the midpoint of a concentration-inhibition curve. As a reminder, the CC50 is the concentration giving 50% cytotoxicity. As to `COc1cc(-c2nc(Cc3c[nH]c4ccccc34)no2)cc(OC)c1OC`, the Flu intensity in data set [1] is on record as 6134; in data set [8], 5640; in [13], 6814. Also, the result in the data set filed under Mus musculus [2], in the data set listed under Mus musculus [4], in the data set listed under Mus musculus [6], in the data set filed under Mus musculus [7] and in the data set filed under Mus musculus [15] was Active. For the same compound, in the data set filed under Mus musculus [3], the inhibition result was “Active”. Moreover, the IC50 stood at 3.1 µM in the data set on Splenocyte [5] and 11 µM in the data set on Splenocyte [9]. The Activity in data set [10] worked out at 22%; in data set [11], 50.3%; in [12] it was 48.6%. Besides, the CC50 at 48 h in data set [14] is more than 50 µM.
With `COc1cc(-c2noc(-c3ccc(N)cc3)n2)cc(OC)c1OC`, the Flu intensity in [1] was determined as 6866; in data set [8], 5281; in [13], 6995. For the same compound, the outcome in the data set filed under Mus musculus [2], in the data set filed under Mus musculus [4], in the data set filed under Mus musculus [6], in the data set listed under Mus musculus [7] and in the data set filed under Mus musculus [15] was Active. For the same compound, the inhibition result in the data set filed under Mus musculus [3] is “Active”. Further, the IC50 in the data set on Splenocyte [5] came out at 1.7 µM; in the data set on Splenocyte [9], 0.8 µM. Also, the Activity in data set [10] came out at 19%; in data set [11], 52.2%; in data set [12] it was 38.3%. The compound also registered a CC50 at 48 h in data set [14] of more than 50 µM.
